High-throughput results deposited in PubChem by several laboratories.
An excerpt weighted towards active compounds, which were near 1.6% of everything screened.
TRAIL sens C8: viability loss with TRAIL in NB7+C8 cells, primary screen, TRAIL sensitizer project, cell-based, ATPlite luminescence | inhibition (viability loss, TRAIL sensitization), % at 10 µM | 360,000 compounds, 1% hits;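 active = compounds causing at least 50% loss of cell viability in the single-dose screen, relative to plate controls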
FLuc inh counter: firefly luciferase enzyme inhibitors, primary screen, artefact control for luciferase-based inhibitor screens, biochemical, luminescence, ATPLite | 200,000 compounds, 1.5% hits | Luciferin 4-monooxygenase (Photinus pyralis), P08659 | 10 min | inhibition, % at 10 µM;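 active = inhibition above about 50% when tested at 10 µM, limit read from the data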
Target sequence (P08659 whole entry, looked up): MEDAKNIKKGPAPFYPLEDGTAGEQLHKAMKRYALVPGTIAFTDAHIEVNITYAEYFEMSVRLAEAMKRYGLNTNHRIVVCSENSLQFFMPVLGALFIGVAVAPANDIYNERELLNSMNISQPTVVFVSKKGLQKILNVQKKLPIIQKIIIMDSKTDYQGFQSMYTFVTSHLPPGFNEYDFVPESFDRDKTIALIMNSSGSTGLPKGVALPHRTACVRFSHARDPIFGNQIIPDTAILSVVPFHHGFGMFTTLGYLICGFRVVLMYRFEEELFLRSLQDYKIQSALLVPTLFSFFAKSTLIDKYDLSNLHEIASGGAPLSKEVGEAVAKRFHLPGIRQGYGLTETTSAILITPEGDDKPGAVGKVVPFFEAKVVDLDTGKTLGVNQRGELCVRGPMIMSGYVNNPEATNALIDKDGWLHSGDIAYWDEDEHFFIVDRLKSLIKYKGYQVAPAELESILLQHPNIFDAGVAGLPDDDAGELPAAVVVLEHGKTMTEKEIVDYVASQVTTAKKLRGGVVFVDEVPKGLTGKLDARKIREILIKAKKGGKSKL
Platelet DG rel: inhibitors of platelet dense granule secretion, primary screen, cell-based, MLPCN, human platelets; inhibition, %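 (compounds screened at 7.5 µM in platelet-rich plasma)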; human platelet-rich plasma, SFLLRN dense granule ATP release, luminescence; AID 1663, 2009; 300,000 compounds, 0.22% hits;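 active = mean replicate score, as percent of positive control, at or above 50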
FLuc act counter: FLuc activators, initial screening, artefact control for FLuc-dependent activation tests, biochemical, ATPlite luminescence. 200,000 tested, under 10 active. ATPlite luciferase biochemical, 10 min; 0 = ATP-free wells, 1 = DMSO control. activation factor at 10 µM. AID 1027, 2008;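 active = luciferase activation factor, scaled between plate controls, of at least 2 with compound at 10 µM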
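test system = cell-free luciferase reagent | medium = PBS as buffer for the ATP substrate | dosing = test compounds dosed from 2 mM stocks in 100% DMSO | incubation = 10 min at ambient temperature | detection = luminescence measurement of luciferase light output | benchmarks = low control with PBS replacing ATP, high control enzyme plus ATP without compound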
PPC-1+TRAIL kill: compounds killing PPC-1 cancer cells with TRAIL present, primary screen, TRAIL potentiator project, ATPLite luminescence, uHTS | PPC-1 cells + TRAIL, ATPLite viability luminescence | cell killing (% activity), % at 4 µM or 5 µM | 220,000 compounds, 0.41% hits;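 active = cell killing above 50% in the first pass at 4 µM, then a duplicate retest at 5 µM averaging 50% or more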
A number is an active result; i = inactive; nt = not tested or not shown.

SMILES	TRAIL sens C8	FLuc inh counter	Platelet DG rel	FLuc act counter	PPC-1+TRAIL kill
O=C1C=C(NCCc2cc(Br)c(O)c(Br)c2)C(=O)c2ncccc21	57	nt	nt	nt	nt
CCCCCC/C=N/Nc1nnc(Cc2ccc(OC)c(OC)c2)c(=O)[nH]1	i	nt	i	nt	nt
O=c1c2c(nc3cc(-c4ccccc4)[nH]n13)CCC2	i	60.8	i	i	i
CC1CC(=O)c2c(cc3c(-c4c(O)cc(O)c5c(O)c6c(cc45)OC(C)CC6=O)c(O)cc(O)c3c2O)O1 (stereo not drawn)	88	i	i	i	i
CC(=O)c1ccc(N=Nc2ccc(N(C)C)cc2)cc1	78	53	i	i	i
COc1ccc(NC(=O)Nc2ccc3nonc3c2)cc1	i	nt	i	nt	i
Oc1ccc(N=Nc2n[nH]c(-c3ccccc3)n2)cc1	i	58.6	i	i	i
Cc1nn(C)c(C)c1/C=N/NC(=O)C(C)(C)Oc1ccc(Cl)cc1	i	i	i	i	i
CC(C)(C)OC(=O)NCCCC[C@H](NC(=O)c1nc[nH]c1C(=O)NC(c1ccccc1)c1ccccc1)C(=O)OC(C)(C)C	53	i	i	i	i
COC(=O)[C@]12CCCCC=C1N(Cc1ccccc1)C(=O)[C@H](CC(=O)NCC1CCCCC1)C2	i	nt	nt	nt	nt
CCOc1ccc(-c2nc(-c3cccs3)c(CC(=O)O)s2)cc1OC	i	68	i	i	i
Cc1ccc(C(=O)Nc2nnc(C3CCCCC3)s2)o1	i	52.5	i	i	i
O=C(NCCc1ccccc1)c1ccc2nccnc2c1	i	77	i	i	nt
C=C(C)[C@@H]1CC=C(CN2CCC(N3CCC(C(=O)N4CCCC4)CC3)CC2)CC1	i	i	i	i	i
CCNC(=S)Nc1ccc(N2CCCCC2)cc1	i	i	i	i	i
Cc1cc(NC(=O)C2CCCCC2)nc2c1c(=O)oc1ccccc12	i	i	i	i	i
O=C(Nc1ccc2c(c1)OCCO2)c1cccs1	i	69.6	i	i	i
COc1ccc(C(=O)NCCNc2nc3cc(C)cc(C)c3cc2C#N)nc1	i	nt	nt	nt	nt
CCOC(=O)c1nn(-c2ccc(C)c(C)c2)cc1O	i	50	i	i	i
CCOc1ccc(OCc2cccc(C(=O)N3CCCC3)c2)cc1	i	i	i	i	i
CC1(C(=O)NCc2ccccc2)CSCC(=O)N1Cc1cccs1 (stereo not drawn)	i	nt	nt	nt	nt
Cc1ccc(-c2nnc(-c3ccccc3Br)o2)cc1	58.4	nt	i	nt	nt
CCn1ccc(C(=O)Oc2ccc(C(C)C)cc2)n1	i	62	i	i	i
C(=C\c1ccccc1)/CN1CCN(C(c2cc3ccccc3o2)c2nnnn2C2CCCCC2)CC1 (stereo not drawn)	i	nt	nt	nt	nt
Cc1cccc(-c2noc(-c3ccc4c(c3)OCO4)n2)c1	60.7	82.4	i	i	i
SMILES	TRAIL sens C8	FLuc inh counter	Platelet DG rel	FLuc act counter	PPC-1+TRAIL kill
O=C(O)c1cc(-c2c[nH]c3ccccc23)nc2ccc3ccccc3c12	i	79.7	i	i	i
CCOC(=O)C1=CCN(S(=O)(=O)c2ccccc2Br)C1c1ccc(Cl)c(Cl)c1 (stereo not drawn)	i	nt	nt	nt	nt
O=C(N=Nc1c(O)[nH]c2ccccc12)c1cc(NS(=O)(=O)c2cccs2)cc(NS(=O)(=O)c2cccs2)c1	i	i	i	i	i
Fc1ccc(-c2csc(Nc3ccccn3)n2)c(F)c1	57	nt	i	nt	nt
CCOc1ccc(C(=O)NCCc2ccccc2)cc1	i	73	i	i	i
O=C(NCCc1ccccc1)c1ccc2c(c1)OCO2	71	nt	i	nt	nt
CC(C)(C)c1ccc(C(=O)Nc2ccc(C=C(C#N)C#N)cc2)cc1	53	i	i	i	50
CN1CCN(C2CN(CCc3ccccc3)S(=O)(=O)C2)CC1 (stereo not drawn)	i	nt	nt	nt	nt
O=C1c2cccc3cccc(c23)C(c2nc3ccccc3[nH]2)N1C1CC1 (stereo not drawn)	i	nt	nt	nt	nt
COc1ccc(C)cc1NC(=O)NCc1ccc(F)cc1	i	58	i	i	i
O=C(COc1ccc2ccccc2c1)Nc1nccs1	56.8	83.8	i	i	i
CCCCCCc1cc2cc(C(=O)Nc3ccc(OC)cc3)c(=O)oc2cc1O	51	i	i	i	i
CCNc1nc(NC(C)C)nc(-c2ccncc2)n1	i	nt	nt	nt	nt
O=C(Nc1nnc(SCC(=O)N2CCOCC2)s1)c1ccccc1	75	92	i	i	71
C=CCN=C1NN=C(c2cc(C)n(CCOC)c2C)CS1	i	89	i	i	i
COc1cccc(C(NC(C)=O)c2nc(-c3ccc4ccccc4c3)cs2)c1 (stereo not drawn)	i	nt	nt	nt	nt
O=C(Cc1ccccc1)Nc1nnc(SCC(=O)NC2CCCC2)s1	i	i	i	i	i
O=C(NCc1ccc(F)cc1)c1cc(C2CCCCN2C(=O)CCCc2ccccc2)on1 (stereo not drawn)	i	nt	nt	nt	nt
COc1ccc(-c2ccc(NC(=O)c3ccco3)cc2)nn1	83.4	nt	i	nt	nt
CC(=NNC(=O)c1ccccc1N)c1ccccc1O	53.9	nt	nt	nt	nt
O=C1CN(c2nc(-c3ccccc3)c3cc(Cl)ccc3n2)c2ccccc2N1	i	i	i	i	i
COC(=O)c1ccc(NC(=O)c2ccccc2C(=O)Nc2ccc(C(=O)OC)cc2)cc1	i	nt	i	nt	nt
COc1ccc(S(=O)(=O)N2CCN(c3ccc4nnc(-c5ccccc5)n4n3)CC2)cc1	53.9	i	i	i	i
